Consider 2 compounds from ChEMBL document CHEMBL5523688, “Selective targeting of human TET1 by cyclic peptide inhibitors: Insights from biochemical profiling” (Bioorg Med Chem, 2024).

Structures are written as SMILES.

Experiment [1] addresses T1, Methylcytosine dioxygenase TET1 (Homo sapiens, UniProt Q8NFU7). As to the kind of experiment: Inhibition of N-terminal 3xFlag-tagged recombinant human TET1 catalytic domain (E1418 to V2136 residues) expressed in baculovirus infected Sf9 cells using 5-methylcytosine as substrate preincubated for 10 mins followed by substrate and DNA-cofactor addition measured after 30 mins by Alphascreen assay. The conditions noted are these: read-out: pIC50 (converted). The method in brief: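 TET1 catalytic domain (E1418–V2136, Sf9 baculovirus) at 2 nM was preincubated 10 min with inhibitor (1% DMSO) in HEPES 50 mM pH 7.3, 150 mM NaCl, 0.1% BSA, 0.01% Tween-20. Reaction was started with ascorbate 200 µM, Fe(II) 20 µM, 2OG 20 µM and 5mC ssDNA 10 nM, run 30 min, then EDTA-quenched. Anti-5hmC antibody with AlphaScreen beads, 45–60 min, luminescence read. Three independent replicates.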

The test system of experiment [2] is Methylcytosine dioxygenase TET2 (Homo sapiens), Q6N021 [UNDEFINED MUTATION]. The conditions noted are these: time 20.0 min.
The target in experiment [3] is T1, Methylcytosine dioxygenase TET1. Description: Inhibition of FLAG-tagged human TET1 catalytic domain (E1418 to V2136 residues) expressed in doxycycline induced human U2OS cells incubated for 24 hrs by immunofluorescence assay. In kind it is cell-based. Put shortly:
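U2OS cells stably carrying dox-inducible FLAG-tagged TET1 catalytic domain (E1418–V2136), 5,000/well, seeded 4 h at 37 °C in DMEM with Tet-approved 10% FBS, pen/strep and L-glutamine. Doxycycline 1 µg/mL induction plus compound dosing (1% DMSO final) for 24 h. After fixation, cells were co-stained with anti-5hmC and anti-FLAG antibodies plus DAPI, then imaged. Read-out was mean 5hmC fluorescence in FLAG-positive cells.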

Experiment [4] has as its target Methylcytosine dioxygenase TET1 (Mus musculus, UniProt Q3URK3). Description: Inhibition of recombinant mouse TET1 catalytic domain (E1367 to V2039 residues) expressed in baculovirus expression system using 5-methylcytosine as substrate preincubated for 10 mins followed by substrate and DNA-cofactor addition measured after 9 mins by Alphascreen assay. The method in brief:
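Murine Tet1 catalytic domain (E1367–V2039, High Five baculovirus) at 2 nM was preincubated 10 min with inhibitor (1% DMSO) in HEPES 50 mM pH 7.3, NaCl 150 mM, BSA 0.1%, Tween-20 0.01%. Ascorbate 200 µM, Fe(II) 20 µM, 2OG 20 µM and 5mC ssDNA 10 nM were added; reaction ran 9 min, then EDTA-quenched. AlphaScreen anti-5hmC detection by luminescence.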

Experiment [5] has as its target Methylcytosine dioxygenase TET3 (Homo sapiens, UniProt O43151). As to the kind of experiment: Inhibition of recombinant human TET3 catalytic domain (E824 to I1795 residues) expressed in baculovirus infected Sf9 cells using 5-methylcytosine as substrate preincubated for 10 mins followed by substrate and DNA-cofactor addition measured after 10 mins by Alphascreen assay. The conditions noted are these: read-out: pIC50 (converted).

A further experiment is filed under the species Homo sapiens. Description: Selectivity ratio of pIC50 for inhibition of N-terminal 3xFlag-tagged recombinant human TET1 catalytic domain (E1418 to V2136 residues) expressed in baculovirus infected Sf9 cells to pIC50 for inhibition of N-terminal His-tagged recombinant human TET2 catalytic domain LCIdel mutant (D1129 to G1936 residues with Y1481 to N1843 replaced by 3 x GGGGS linker) expressed in Escherichia coli BL21 (DE3).

In experiment [6] the target is T2, Methylcytosine dioxygenase TET2 (Homo sapiens, UniProt Q6N021). As to the kind of experiment: Inhibition of N-terminal His-tagged recombinant human TET2 catalytic domain LCIdel mutant (D1129 to G1936 residues with Y1481 to N1843 replaced by 3 x GGGGS linker) expressed in Escherichia coli BL21 (DE3) using 5-methylcytosine as substrate preincubated for 10 mins followed by substrate and DNA-cofactor addition measured after 10 mins by Alphascreen assay.

Experiment [7] deals with T2, Methylcytosine dioxygenase TET2. As to the kind of experiment: Inhibition of N-terminal His-tagged recombinant human TET2 catalytic domain LCIdel mutant (D1129 to G1936 residues with Y1481 to N1843 replaced by 3 x GGGGS linker) expressed in Escherichia coli BL21 (DE3) using 5-methylcytosine as substrate preincubated for 10 mins followed by substrate and DNA-cofactor addition measured after 12 mins by SPE-MS analysis.

T1 sequence (Q8NFU7 whole entry, the tested form may be a part): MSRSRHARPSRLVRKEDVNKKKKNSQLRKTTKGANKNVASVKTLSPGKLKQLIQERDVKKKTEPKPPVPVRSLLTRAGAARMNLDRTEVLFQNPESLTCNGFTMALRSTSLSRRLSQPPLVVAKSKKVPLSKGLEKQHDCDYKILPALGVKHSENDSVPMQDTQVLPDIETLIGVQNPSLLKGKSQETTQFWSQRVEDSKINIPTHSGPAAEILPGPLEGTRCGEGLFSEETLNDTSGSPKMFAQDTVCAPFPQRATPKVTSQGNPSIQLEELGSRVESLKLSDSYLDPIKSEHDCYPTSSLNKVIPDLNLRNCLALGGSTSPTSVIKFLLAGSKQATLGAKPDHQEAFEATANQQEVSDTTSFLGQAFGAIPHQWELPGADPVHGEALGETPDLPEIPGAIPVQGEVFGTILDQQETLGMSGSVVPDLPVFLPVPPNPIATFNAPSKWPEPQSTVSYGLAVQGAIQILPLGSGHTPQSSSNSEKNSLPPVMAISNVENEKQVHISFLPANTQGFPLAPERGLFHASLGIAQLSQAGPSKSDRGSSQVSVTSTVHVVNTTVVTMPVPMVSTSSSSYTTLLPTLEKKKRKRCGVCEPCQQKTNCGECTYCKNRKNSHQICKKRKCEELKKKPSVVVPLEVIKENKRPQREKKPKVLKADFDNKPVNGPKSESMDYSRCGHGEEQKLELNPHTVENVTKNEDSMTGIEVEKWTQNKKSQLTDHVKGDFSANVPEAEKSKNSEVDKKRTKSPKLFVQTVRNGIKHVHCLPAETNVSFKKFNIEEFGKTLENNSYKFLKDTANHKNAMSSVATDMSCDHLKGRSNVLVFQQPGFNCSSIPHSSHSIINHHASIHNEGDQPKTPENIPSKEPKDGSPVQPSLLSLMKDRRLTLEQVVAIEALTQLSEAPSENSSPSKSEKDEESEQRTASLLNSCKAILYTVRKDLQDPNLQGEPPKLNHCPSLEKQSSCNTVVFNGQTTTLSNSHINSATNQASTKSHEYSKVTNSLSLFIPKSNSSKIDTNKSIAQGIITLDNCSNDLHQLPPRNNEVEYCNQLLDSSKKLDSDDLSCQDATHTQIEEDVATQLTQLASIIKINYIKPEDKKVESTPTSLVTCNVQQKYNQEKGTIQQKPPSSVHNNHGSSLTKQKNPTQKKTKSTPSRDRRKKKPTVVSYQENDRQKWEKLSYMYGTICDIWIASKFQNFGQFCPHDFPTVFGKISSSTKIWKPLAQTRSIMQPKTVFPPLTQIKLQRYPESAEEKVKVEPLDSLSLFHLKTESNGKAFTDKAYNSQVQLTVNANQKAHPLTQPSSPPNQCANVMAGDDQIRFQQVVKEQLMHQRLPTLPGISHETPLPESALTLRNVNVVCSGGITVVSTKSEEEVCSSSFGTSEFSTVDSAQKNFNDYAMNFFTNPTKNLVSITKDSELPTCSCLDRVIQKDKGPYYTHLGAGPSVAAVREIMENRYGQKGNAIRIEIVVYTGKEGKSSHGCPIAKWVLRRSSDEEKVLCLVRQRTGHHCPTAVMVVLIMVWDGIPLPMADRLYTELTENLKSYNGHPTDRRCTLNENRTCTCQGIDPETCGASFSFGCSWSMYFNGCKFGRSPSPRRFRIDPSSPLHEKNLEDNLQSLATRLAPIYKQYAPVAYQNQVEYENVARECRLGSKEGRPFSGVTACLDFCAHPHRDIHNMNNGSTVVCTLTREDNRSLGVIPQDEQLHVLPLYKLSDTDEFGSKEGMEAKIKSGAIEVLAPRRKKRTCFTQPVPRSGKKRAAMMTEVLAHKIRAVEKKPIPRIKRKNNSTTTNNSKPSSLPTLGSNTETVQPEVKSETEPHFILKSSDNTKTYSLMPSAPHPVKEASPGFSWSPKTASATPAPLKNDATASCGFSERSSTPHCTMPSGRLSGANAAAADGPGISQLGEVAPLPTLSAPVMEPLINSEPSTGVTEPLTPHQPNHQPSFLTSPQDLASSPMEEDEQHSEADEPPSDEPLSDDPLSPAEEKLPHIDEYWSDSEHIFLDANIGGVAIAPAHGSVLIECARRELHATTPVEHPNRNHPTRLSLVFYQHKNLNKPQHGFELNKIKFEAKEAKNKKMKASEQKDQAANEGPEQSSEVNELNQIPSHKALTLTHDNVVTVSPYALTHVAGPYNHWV
Sequence of Methylcytosine dioxygenase TET1 (Mus musculus, UniProt Q3URK3) (Q3URK3 whole entry, the tested form may be a part): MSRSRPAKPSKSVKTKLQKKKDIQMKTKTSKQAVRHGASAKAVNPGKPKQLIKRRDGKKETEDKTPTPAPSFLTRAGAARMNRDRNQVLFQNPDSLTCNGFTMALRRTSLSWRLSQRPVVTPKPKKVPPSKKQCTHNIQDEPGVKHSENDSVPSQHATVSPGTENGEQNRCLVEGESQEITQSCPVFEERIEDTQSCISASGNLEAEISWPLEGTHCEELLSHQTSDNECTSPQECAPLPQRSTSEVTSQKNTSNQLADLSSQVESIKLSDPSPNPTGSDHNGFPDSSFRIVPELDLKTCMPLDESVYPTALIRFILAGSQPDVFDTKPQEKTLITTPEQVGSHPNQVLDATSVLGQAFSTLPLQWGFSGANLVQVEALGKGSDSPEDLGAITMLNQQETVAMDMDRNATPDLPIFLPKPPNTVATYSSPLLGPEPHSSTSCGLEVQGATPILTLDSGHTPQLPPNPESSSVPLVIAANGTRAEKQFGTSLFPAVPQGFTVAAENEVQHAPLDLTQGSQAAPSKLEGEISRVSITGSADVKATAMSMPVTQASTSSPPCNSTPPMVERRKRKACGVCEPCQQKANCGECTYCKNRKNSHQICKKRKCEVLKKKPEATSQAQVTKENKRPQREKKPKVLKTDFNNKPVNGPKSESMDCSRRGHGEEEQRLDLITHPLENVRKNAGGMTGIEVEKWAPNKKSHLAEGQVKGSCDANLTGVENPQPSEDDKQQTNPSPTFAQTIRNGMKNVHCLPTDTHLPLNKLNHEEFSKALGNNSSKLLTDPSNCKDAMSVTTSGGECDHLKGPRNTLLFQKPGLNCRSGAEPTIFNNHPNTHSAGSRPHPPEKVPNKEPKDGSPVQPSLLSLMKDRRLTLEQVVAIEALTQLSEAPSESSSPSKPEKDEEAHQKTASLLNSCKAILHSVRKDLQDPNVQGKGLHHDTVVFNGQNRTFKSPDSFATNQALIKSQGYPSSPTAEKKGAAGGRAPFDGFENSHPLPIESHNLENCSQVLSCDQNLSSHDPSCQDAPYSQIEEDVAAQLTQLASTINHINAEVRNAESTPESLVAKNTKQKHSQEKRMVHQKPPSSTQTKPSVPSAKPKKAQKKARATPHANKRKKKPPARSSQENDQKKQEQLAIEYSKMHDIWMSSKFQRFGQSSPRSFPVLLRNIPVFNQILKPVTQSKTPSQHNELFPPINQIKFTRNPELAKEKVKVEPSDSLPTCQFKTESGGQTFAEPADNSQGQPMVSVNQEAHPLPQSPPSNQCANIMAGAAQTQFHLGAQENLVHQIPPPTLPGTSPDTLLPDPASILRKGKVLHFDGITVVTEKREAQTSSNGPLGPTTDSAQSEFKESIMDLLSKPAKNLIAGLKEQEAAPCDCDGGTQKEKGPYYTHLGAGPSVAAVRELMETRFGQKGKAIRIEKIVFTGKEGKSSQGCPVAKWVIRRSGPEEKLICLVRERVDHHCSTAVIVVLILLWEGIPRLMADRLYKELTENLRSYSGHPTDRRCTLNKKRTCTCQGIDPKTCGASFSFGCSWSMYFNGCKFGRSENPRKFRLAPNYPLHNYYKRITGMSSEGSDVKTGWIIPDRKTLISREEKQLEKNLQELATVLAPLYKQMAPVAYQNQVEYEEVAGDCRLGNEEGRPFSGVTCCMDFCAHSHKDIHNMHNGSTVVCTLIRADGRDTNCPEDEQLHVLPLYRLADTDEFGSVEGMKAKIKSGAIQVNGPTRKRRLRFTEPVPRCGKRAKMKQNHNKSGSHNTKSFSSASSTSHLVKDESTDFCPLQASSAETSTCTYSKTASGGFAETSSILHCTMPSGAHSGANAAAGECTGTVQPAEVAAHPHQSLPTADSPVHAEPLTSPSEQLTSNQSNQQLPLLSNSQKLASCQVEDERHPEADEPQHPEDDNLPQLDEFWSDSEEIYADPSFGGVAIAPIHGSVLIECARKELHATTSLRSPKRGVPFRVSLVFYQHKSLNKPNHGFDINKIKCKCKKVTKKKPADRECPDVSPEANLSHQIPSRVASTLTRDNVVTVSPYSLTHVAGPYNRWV

In the case of `O=C(O)c1ccc(O)c2ncccc12`, the IC50 in experiment [1] is 0.562 µM; in experiment [3] it was 22 µM; in experiment [4] it was 0.427 µM. Also, in experiment [2], the deltapIC50 came to 0.07.
Consider `CC[C@H](C)[C@@H]1NC(=O)[C@H](CC(C)C)NC(=O)[C@H](Cc2c[nH]c3ccccc23)NC(=O)[C@H](Cc2c[nH]c3ccccc23)NC(=O)[C@H]([C@@H](C)O)NC(=O)[C@H](Cc2ccc(O)cc2)NC(=O)[C@H](CC(C)C)NC(=O)[C@H](C)NC(=O)[C@H](Cc2ccc(O)cc2)NC(=O)[C@H](CCC(=O)O)NC(=O)[C@H](CCCNC(=N)N)NC(=O)[C@@H](Cc2ccc(O)cc2)NC(=O)CSC[C@@H](C(N)=O)NC(=O)[C@H](CCC(N)=O)NC1=O`, for which the IC50 was 0.204 µM in experiment [1], 49 µM in experiment [5] and 45.7 µM in experiment [4]. The same compound came in with a deltapIC50 in experiment [2] of 1.22. The Ratio pIC50 in the experiment filed under Homo sapiens was determined as 12. The results for the pIC50 in experiment [6] and in experiment [7] were 4.38 and 5.6, respectively.
